Reference: ChEMBL document CHEMBL3621160, “Pseudosaccharin amines as potent and selective KV1.5 blockers” (Bioorg Med Chem Lett, 2015)

Key:
[1] = biological target: T1, Potassium voltage-gated channel subfamily A member 5 (Homo sapiens, UniProt P22460); assay: Inhibition of human KV1.5 expressed in mouse L929 cells assessed as decrease in ultrarapid potassium current amplitude relative to control; format: cell-based; design: concentration or dose not given beside the values; settings: concentration not given here
T1 sequence (P22460 whole entry): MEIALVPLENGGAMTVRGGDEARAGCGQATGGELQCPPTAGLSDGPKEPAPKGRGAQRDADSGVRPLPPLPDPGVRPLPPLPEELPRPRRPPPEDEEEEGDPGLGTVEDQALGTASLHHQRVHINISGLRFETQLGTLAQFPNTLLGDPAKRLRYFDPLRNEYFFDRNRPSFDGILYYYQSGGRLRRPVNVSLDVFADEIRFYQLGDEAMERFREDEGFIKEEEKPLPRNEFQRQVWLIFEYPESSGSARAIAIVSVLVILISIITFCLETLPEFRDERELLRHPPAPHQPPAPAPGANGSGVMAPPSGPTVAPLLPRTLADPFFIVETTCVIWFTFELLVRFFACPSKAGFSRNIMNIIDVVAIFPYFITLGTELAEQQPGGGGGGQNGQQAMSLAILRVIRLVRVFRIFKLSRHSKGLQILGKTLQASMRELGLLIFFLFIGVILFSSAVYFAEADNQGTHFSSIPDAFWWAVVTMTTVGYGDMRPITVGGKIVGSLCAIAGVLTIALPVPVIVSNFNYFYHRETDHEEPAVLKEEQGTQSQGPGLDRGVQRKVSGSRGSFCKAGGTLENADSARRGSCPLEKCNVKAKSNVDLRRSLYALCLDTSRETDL
Outline: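 Potassium current block in mouse fibroblast L929 cells expressing human Kv1.5. IC50 values are means of 2-4 experiments.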

[2] = biological target: T1, Potassium voltage-gated channel subfamily A member 5; assay: Inhibition of human KV1.5 expressed in mouse L929 cells assessed as decrease in ultrarapid potassium current amplitude; format: cell-based
Outline: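 Potassium current block was measured in mouse fibroblast L929 cells expressing human KV1.5. IC50 values are means of 2-4 experiments.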

[3] = Metabolic stability in rat liver microsomes assessed as compound remaining at 3 uM after 10 mins; format: ADME; settings: read-out: Stability
Outline: (§1)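 Parent compound at 3 µM was incubated 10 min in human, rat or mouse liver microsomes with appropriate co-factors. Read-out is percent of parent remaining.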

[4] = Metabolic stability in mouse liver microsomes assessed as compound remaining at 3 uM after 10 mins; format: ADME; settings: read-out: Stability; outline: as §1
[5] = Metabolic stability in human liver microsomes assessed as compound remaining at 3 uM after 10 mins; format: ADME; settings: read-out: Stability; outline: as §1
[6] = Oral bioavailability in rat at 3.6 mg/kg; format: ADME, organism-based; settings: in vivo
Outline: (§2)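 Rats, 3 animals per compound; values are means. Intravenous arm: intra-arterial infusion over 10 min. Oral arm: dosing by gavage. Both routes used a vehicle of 40% PEG 400, 40% water and 20% ethanol. Parameters were derived from plasma concentrations across the infusion and oral arms.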

hERG (KCNH2) = hERG (KCNH2) (Homo sapiens, UniProt Q12809); assay: Inhibition of human ERG at 10 uM relative to control
Sequence of hERG (KCNH2) (Q12809 whole entry): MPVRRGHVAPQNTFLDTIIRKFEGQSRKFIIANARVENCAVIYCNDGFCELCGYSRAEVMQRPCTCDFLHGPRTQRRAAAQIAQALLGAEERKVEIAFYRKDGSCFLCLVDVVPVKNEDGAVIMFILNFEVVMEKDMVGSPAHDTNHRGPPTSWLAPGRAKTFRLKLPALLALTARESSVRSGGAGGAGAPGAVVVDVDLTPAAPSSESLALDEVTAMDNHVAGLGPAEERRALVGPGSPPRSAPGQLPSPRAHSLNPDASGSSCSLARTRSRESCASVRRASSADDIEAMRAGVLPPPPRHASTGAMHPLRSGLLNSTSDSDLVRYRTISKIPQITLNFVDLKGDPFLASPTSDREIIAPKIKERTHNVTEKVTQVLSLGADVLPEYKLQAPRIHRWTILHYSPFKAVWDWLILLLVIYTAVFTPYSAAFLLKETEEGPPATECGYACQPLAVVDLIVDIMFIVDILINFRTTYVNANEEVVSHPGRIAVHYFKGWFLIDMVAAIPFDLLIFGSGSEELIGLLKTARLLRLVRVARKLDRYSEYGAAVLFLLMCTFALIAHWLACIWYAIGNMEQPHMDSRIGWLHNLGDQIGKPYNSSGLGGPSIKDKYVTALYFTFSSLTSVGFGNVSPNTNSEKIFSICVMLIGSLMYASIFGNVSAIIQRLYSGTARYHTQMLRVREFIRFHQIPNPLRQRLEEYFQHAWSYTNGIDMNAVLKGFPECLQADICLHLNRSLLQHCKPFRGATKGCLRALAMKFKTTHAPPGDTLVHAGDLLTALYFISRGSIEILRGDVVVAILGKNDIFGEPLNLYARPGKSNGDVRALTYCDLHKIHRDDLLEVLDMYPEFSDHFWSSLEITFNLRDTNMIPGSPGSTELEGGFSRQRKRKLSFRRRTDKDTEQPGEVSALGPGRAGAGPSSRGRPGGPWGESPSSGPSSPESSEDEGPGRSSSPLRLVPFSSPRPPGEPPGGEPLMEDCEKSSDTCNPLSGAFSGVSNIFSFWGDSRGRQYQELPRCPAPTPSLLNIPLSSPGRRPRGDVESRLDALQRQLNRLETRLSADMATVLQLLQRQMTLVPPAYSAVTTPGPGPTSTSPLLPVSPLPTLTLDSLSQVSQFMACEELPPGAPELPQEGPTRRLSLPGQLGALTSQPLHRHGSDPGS
Outline: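 Screening panel of over 37 receptors and enzymes relevant to cardiovascular effects or toxicity. Each target was tested at a single concentration of 10 µM, with % activity reported.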

[7] = Cmax in rat at 1.6 mg/kg administered as intra-arterial infusion for 10 mins and 3.6 mg/kg, po; format: ADME, organism-based; design: route oral; settings: in vivo; outline: as §2
Oryctolagus cuniculus [8] = species: Oryctolagus cuniculus; assay: Induction of […] effective refractory period prolongation in rabbit; format: functional
Outline: (§3)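 Rabbits were dosed at 0.3, 1.0 and 3.0 mg/Kg. Effective refractory period was measured in atrium and ventricle, and blood pressure was recorded. The plasma concentration giving 20% atrial ERP prolongation (EC20) was calculated.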

[9] = Cmax in rabbit at 0.3 to 3 mg/kg; format: ADME, organism-based, Oryctolagus cuniculus; settings: in vivo; outline: as §3
[10] = Volume of distribution at steady state in rat at 1.6 mg/kg administered as intra-arterial infusion for 10 mins and 3.6 mg/kg, po; format: ADME, organism-based; settings: in vivo, read-out: Vdss; outline: as §2
[11] = Plasma concentration in rat at 3 mg/kg, iv administered as infusion for 5 mins; format: ADME, organism-based
Outline: (§4)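 Rats were dosed at 3 mg/Kg. QT interval on ECG, mean blood pressure (% change) and plasma concentration were measured. Values are means of 2-4 experiments.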

Oryctolagus cuniculus [12] = species: Oryctolagus cuniculus; assay: Toxicity in rabbit assessed as effect on ventricular effective refractory period; format: organism-based, Cardiac ventricle; settings: in vivo; outline: as §3
Rattus norvegicus [13] = assay: Toxicity in rat assessed as increase in blood pressure at 3 mg/kg, iv administered as infusion for 5 mins; format: organism-based; settings: in vivo; outline: as §4
Homo sapiens [14] = species: Homo sapiens; assay: Inhibition of sodium channel (unknown origin) at 10 uM relative to control
Outline: (§5)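 Calcium (ICa) and sodium (INa) currents were measured as percent inhibition at a single concentration of 10 µM. Values are means of 2-4 experiments.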

Rattus norvegicus [15] = assay: Induction of QT interval prolongation in rat at 3 mg/kg, iv administered as infusion for 5 mins by ECG analysis; format: functional
Outline: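 Rats were dosed at 3 mg/Kg. Block of IKur was read as the percent change in the ECG QT interval; mean blood pressure and plasma concentration were recorded alongside. Values are means of 2-4 experiments.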

Oryctolagus cuniculus [16] = assay: Toxicity in rabbit assessed as increase in blood pressure at 0.3 to 3 mg/kg; format: organism-based; settings: in vivo; outline: as §3
[17] = AUC in rat at 3.6 mg/kg, po; format: ADME, organism-based; settings: in vivo; outline: as §2
[18] = Half life in rat at 1.6 mg/kg administered as intra-arterial infusion for 10 mins and 3.6 mg/kg, po; format: ADME, organism-based; settings: in vivo; outline: as §2
Homo sapiens [19] = species: Homo sapiens; assay: Inhibition of calcium channel (unknown origin) at 10 uM relative to control; outline: as §5
[20] = Clearance in rat at 1.6 mg/kg administered as intra-arterial infusion for 10 mins and 3.6 mg/kg, po; format: ADME, organism-based; settings: in vivo; outline: as §2

Row | SMILES | inhibition [1] [%] | IC50 [2] [nM] | remaining at 10 min, 3 µM [3] [%] | remaining at 10 min, 3 µM [4] [%] | remaining at 10 min, 3 µM [5] [%] | also measured
1 | COc1cccc2c1C(NC[C@]1(c3ccccc3)CC[C@H](OC(=O)NCCO)CC1)=NS2(=O)=O | 27 | > 10000 |  |  |  | 
2 | COc1cccc2c1C(NC[C@]1(c3ccccc3)CC[C@@H](O)CC1)=NS2(=O)=O | 14 | > 300 | 73 | 73 | 98 | 
3 | COc1cccc2c1C(NC[C@]1(c3ccccc3)CC[C@H](n3cnnn3)CC1)=NS2(=O)=O |  | 32 | 19 | 56 | 56 | 
4 | COc1cccc2onc(NCC(C)(C)c3ccccc3)c12 |  |  | 13 | 11 | 7 | 
5 | CCOC(=O)N[C@H]1CC[C@](CNC2=NS(=O)(=O)c3cccc(OC)c32)(c2ccccc2)CC1 |  | 55 | 19 |  | 55 | 
6 | COc1cccc2c1C(NC[C@]1(c3ccccc3)CC[C@H](Nc3ncccn3)CC1)=NS2(=O)=O |  | 47 | < 1 | < 1 | 6 | 
7 | COc1cccc2c1C(NC[C@]1(c3ccccc3)CC[C@H](OC(=O)Nc3nnc(C4CC4)s3)CC1)=NS2(=O)=O |  | 92 | 70 | 66 | 75 | bioavailability [6]: 1%; inhibition at 10 µM (hERG (KCNH2)): 17%; Cmax [7]: 0.011 µM; EC20 (Oryctolagus cuniculus [8]): 23000 nM; Cmax [9]: 23 µM; Vd [10]: 0.9 L/kg; concentration at 5 min [11]: 72 µM; Activity (Oryctolagus cuniculus [12]): Non-toxic; Activity (Rattus norvegicus [13]): 19%; inhibition (Homo sapiens [14]): 21%; Activity (Rattus norvegicus [15]): 23%; Activity (Oryctolagus cuniculus [16]): 6%; AUC [17]: 0.2 µM·h; half-life [18]: 2.3 h; inhibition (Homo sapiens [19]): 8%; clearance [20]: 6.8 mL/min/kg
8 | COc1cccc2c1C(NCC(C)(C)c1ccccc1)=NC2=O |  | 34 | 43 |  | 99 | 
9 | COc1cccc2c1C(NC[C@]1(c3ccccc3)CC[C@H](OC(=O)NCCC(F)(F)F)CC1)=NS2(=O)=O |  | 89 | < 1 | 3 | < 1 | 
10 | CCN(CC)S(=O)(=O)N[C@H]1CC[C@](CNC2=NS(=O)(=O)c3cccc(OC)c32)(c2ccccc2)CC1 |  | 52 | < 1 | < 1 | < 1 | 
11 | CCOP(=O)(NC(=O)O[C@H]1CC[C@](CNC2=NS(=O)(=O)c3cccc(OC)c32)(c2ccccc2)CC1)OCC | 13 | > 10000 |  |  |  | 
12 | COc1cccc2snc(NCC(C)(C)c3ccccc3)c12 |  | 24 |  |  | 13 | 
13 | COc1cccc2c1C(NC[C@]1(c3ccccc3)CC[C@H](OC(=O)NC3CC3)CC1)=NS2(=O)=O |  | 170 | 5 | < 1 | 9 | 
14 | COc1cccc2c1C(NC[C@]1(c3ccccc3)CC[C@H](N)CC1)=NS2(=O)=O | 5 | > 10000 |  |  |  | 
15 | COc1cccc2c1C(NC[C@]1(c3ccccc3)CC[C@H](OC(=O)NS(=O)(=O)c3ccccc3)CC1)=NS2(=O)=O | 1 | > 10000 |  |  |  | 
16 | COc1cccc2c1C(NC[C@]1(c3ccccc3)CC[C@H](OC(=O)Nc3ccc(N(C)C)cc3)CC1)=NS2(=O)=O |  | 30 | < 1 | < 1 | 2 | 
17 | COc1cccc2c1C(NC[C@]1(c3ccccc3)CC[C@H](OC(=O)N(C)CCN(C)C)CC1)=NS2(=O)=O | 4 | > 10000 |  |  |  | 
18 | COc1cccc2c1C(NC[C@]1(c3ccccc3)CC[C@H](NS(N)(=O)=O)CC1)=NS2(=O)=O | 18 | > 10000 |  |  |  | 
19 | CCS(=O)(=O)N[C@H]1CC[C@](CNC2=NS(=O)(=O)c3cccc(OC)c32)(c2ccccc2)CC1 |  | 60 | 67 | 30 | 75 | inhibition at 10 µM (hERG (KCNH2)): 59%; inhibition (Homo sapiens [14]): 7%; inhibition (Homo sapiens [19]): 14%
20 | CCNC(=O)N[C@H]1CC[C@](CNC2=NS(=O)(=O)c3cccc(OC)c32)(c2ccccc2)CC1 | 20 | > 10000 |  |  |  | 
21 | CCNC(=O)O[C@H]1CC[C@](CNC2=NS(=O)(=O)c3cccc(OC)c32)(c2ccccc2)CC1 |  | 65 | < 1 | < 1 | 2 | 
22 | COc1cccc2c1C(NC[C@]1(c3ccccc3)CC[C@H](NC(=O)OCC(F)(F)F)CC1)=NS2(=O)=O |  | 28 | 57 | 48 | 95 | inhibition at 10 µM (hERG (KCNH2)): 47%; inhibition (Homo sapiens [14]): 23%; inhibition (Homo sapiens [19]): 51%
